Results taken from PubChem BioAssay AID492966 (Southern Research Specialized Biocontainment Screening …, 2010).
pIC50: −log10 of the molar value. Active and inactive are the calls of the source.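 How the source made its calls: active means compounds that block at least half of the virus-caused cell damage; inactive means the rest.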

Test system: HEp-2 RSV Long CPE inhibition, luminescence
Assay: RSV cytopathic effect inhibition in HEp-2, dose response, cell-based, RSV Long, luminescence, synthesized compounds, set 3 (AID 492966)
Method in brief: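 Assay system: RSV Long-infected HEp-2 cells / Probe or stimulus: RSV Long, MOI 0.45 / Doses: 8-point twofold series, 50 to 0.39 µM final, 0.5% DMSO / Timing: compound and virus exposure six days at 37 °C / Detection: luminescence-based cytopathic effect measurement / Evaluation: % CPE inhibition and IC50 from bounded 4-parameter fit / Replication: each concentration tested in triplicate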

Compound | IC50 | pIC50
Cc1ccc(NC(=O)[C@@H]2CCCN2S(=O)(=O)c2cccc3cccnc23)cc1 | > 50 µM (inactive) | 
O=C(Nc1ccc(Cl)cc1Cl)[C@@H]1CCCN1S(=O)(=O)c1cccc2cccnc12 | > 50 µM (inactive) | 
Cc1ccccc1NC(=O)[C@@H]1CCCN1S(=O)(=O)c1cccc2cccnc12 |  | 4.78
